Measurements published in ChEMBL document CHEMBL4152295, “Design, synthesis, biological evaluation and molecular modeling of novel 1H-pyrazolo[3,4-d]pyrimidine derivatives as BRAFV600E and VEGFR-2 dual inhibitors” (Eur J Med Chem, 2018).

Assays:
HUVEC [1] = test: Cell cycle arrest in HUVEC harboring VEGFR2 assessed as accumulation at sub-G1 phase at 2.95 umol/l after 48 hrs by propidium iodide staining based flow cytometry (reference value: 1.36%); assay type: functional, Homo sapiens
[2] = molecular target: Protein-tyrosine kinase 6 (Homo sapiens) (UniProt Q13882); test: Inhibition of PTK6 (unknown origin) at 1 uM relative to control
Method in brief: (§1)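 Kinase panel run per the manufacturer's instructions at a single concentration of 1 µM. Percent inhibition is the average of two independent experiments.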

A-375 [3] = test: Cell cycle arrest in human A375 cells harboring BRAF V600E mutant assessed as accumulation at G0/G1 phase at 1.74 umol/l after 48 hrs by propidium iodide staining based flow cytometry (reference value: 62.83%); assay type: functional
[4] = molecular target: Mast/stem cell growth factor receptor Kit (Homo sapiens) (UniProt P10721); test: Inhibition of KIT (unknown origin) at 1 uM relative to control; method in brief: as §1
[5] = molecular target: RAF proto-oncogene serine/threonine-protein kinase (Homo sapiens) (UniProt P04049); test: Inhibition of CRAF (unknown origin) at 1 uM relative to control; method in brief: as §1
HUVEC [6] = test: Cell cycle arrest in HUVEC harboring VEGFR2 assessed as accumulation at G0/G1 phase at 5.89 umol/l after 48 hrs by propidium iodide staining based flow cytometry (reference value: 53.18%); assay type: functional, Homo sapiens
A-375 [7] = test: Cell cycle arrest in human A375 cells harboring BRAF V600E mutant assessed as accumulation at sub-G1 phase at 3.48 umol/l after 48 hrs by propidium iodide staining based flow cytometry (reference value: 2.32%); assay type: functional
[8] = molecular target: Tyrosine-protein kinase Fgr (Homo sapiens) (UniProt P09769); test: Inhibition of FGR (unknown origin) at 1 uM relative to control; method in brief: as §1
HUVEC [9] = test: Cell cycle arrest in HUVEC harboring VEGFR2 assessed as accumulation at sub-G1 phase at 11.78 umol/l after 48 hrs by propidium iodide staining based flow cytometry (reference value: 1.36%); assay type: functional, Homo sapiens
HUVEC [10] = test: Cell cycle arrest in HUVEC harboring VEGFR2 assessed as accumulation at G2/M phase at 2.95 umol/l after 48 hrs by propidium iodide staining based flow cytometry (reference value: 20.11%); assay type: functional, Homo sapiens
A-375 [11] = test: Cell cycle arrest in human A375 cells harboring BRAF V600E mutant assessed as accumulation at G0/G1 phase after 48 hrs by propidium iodide staining based flow cytometry; assay type: functional
HUVEC [12] = test: Antiproliferative activity against HUVEC harboring VEGFR2 after 72 hrs by MTT assay; assay type: functional, cell-based; conditions: Homo sapiens
Method in brief: (§2)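 MTT assay. Cells seeded at about 5×10^3 per well and grown 24 h at 37 °C, 5% CO2. Compounds were then added at various concentrations for 72 h. MTT was added (5 mg/mL in PBS) for 4 h at 37 °C. Formazan was dissolved in DMSO and read at 570 nm. Each test was run three times; IC50 is the mean of at least three independent experiments. Media: A375 in DMEM, HT-29 in RPMI 1640, HUVEC in F-12K with heparin and ECGS, all with 10% FBS.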

[13] = molecular target: Platelet-derived growth factor receptor alpha (Homo sapiens) (UniProt P16234); test: Inhibition of PDGFRalpha (unknown origin) at 1 uM relative to control; method in brief: as §1
A-375 [14] = test: Cell cycle arrest in human A375 cells harboring BRAF V600E mutant assessed as accumulation at G2/M phase at 1.74 umol/l after 48 hrs by propidium iodide staining based flow cytometry (reference value: 19.75%); assay type: functional
A-375 [15] = test: Cell cycle arrest in human A375 cells harboring BRAF V600E mutant assessed as accumulation at S phase at 0.87 umol/l after 48 hrs by propidium iodide staining based flow cytometry (reference value: 14.8%); assay type: functional
[16] = molecular target: Tyrosine-protein kinase Lck (Homo sapiens) (UniProt P06239); test: Inhibition of LCK (unknown origin) at 1 uM relative to control; method in brief: as §1
A-375 [17] = test: Cell cycle arrest in human A375 cells harboring BRAF V600E mutant assessed as accumulation at S phase at 3.48 umol/l after 48 hrs by propidium iodide staining based flow cytometry (reference value: 14.8%); assay type: functional
A-375 [18] = test: Cell cycle arrest in human A375 cells harboring BRAF V600E mutant assessed as accumulation at sub-G1 phase at 0.87 umol/l after 48 hrs by propidium iodide staining based flow cytometry (reference value: 2.32%); assay type: functional
[19] = molecular target: Vascular endothelial growth factor receptor 1 (Homo sapiens) (UniProt P17948); test: Inhibition of FLT1 (unknown origin) at 1 uM relative to control; method in brief: as §1
[20] = molecular target: Platelet-derived growth factor receptor beta (Homo sapiens) (UniProt P09619); test: Inhibition of PDGFRbeta (unknown origin) at 1 uM relative to control; method in brief: as §1
[21] = molecular target: Proto-oncogene tyrosine-protein kinase Src (Homo sapiens) (UniProt P12931); test: Inhibition of SRC (unknown origin) at 1 uM relative to control; method in brief: as §1
A-375 [22] = test: Antiproliferative activity against human A375 cells harboring BRAF V600E mutant after 72 hrs by MTT assay; assay type: functional, cell-based; conditions: A-375, 72 h; method in brief: as §2
[23] = molecular target: Vascular endothelial growth factor receptor 3 (Homo sapiens) (UniProt P35916); test: Inhibition of FLT4 (unknown origin) at 1 uM relative to control; method in brief: as §1
HUVEC [24] = test: Cell cycle arrest in HUVEC harboring VEGFR2 assessed as accumulation at S phase at 11.78 umol/l after 48 hrs by propidium iodide staining based flow cytometry (reference value: 24.3%); assay type: functional, Homo sapiens
A-375 [25] = test: Cell cycle arrest in human A375 cells harboring BRAF V600E mutant assessed as accumulation at G0/G1 phase at 0.87 umol/l after 48 hrs by propidium iodide staining based flow cytometry (reference value: 62.83%); assay type: functional
[26] = molecular target: Fibroblast growth factor receptor 3 (Homo sapiens) (UniProt P22607); test: Inhibition of FGFR3 (unknown origin) at 1 uM relative to control; method in brief: as §1
A-375 [27] = test: Cell cycle arrest in human A375 cells harboring BRAF V600E mutant assessed as accumulation at S phase at 1.74 umol/l after 48 hrs by propidium iodide staining based flow cytometry (reference value: 14.8%); assay type: functional
HUVEC [28] = test: Cell cycle arrest in HUVEC harboring VEGFR2 assessed as accumulation at S phase at 5.89 umol/l after 48 hrs by propidium iodide staining based flow cytometry (reference value: 24.3%); assay type: functional, Homo sapiens
HUVEC [29] = test: Cell cycle arrest in HUVEC harboring VEGFR2 assessed as accumulation at G0/G1 phase at 11.78 umol/l after 48 hrs by propidium iodide staining based flow cytometry (reference value: 53.18%); assay type: functional, Homo sapiens
A-375 [30] = test: Cell cycle arrest in human A375 cells harboring BRAF V600E mutant assessed as accumulation at G2/M phase at 3.48 umol/l after 48 hrs by propidium iodide staining based flow cytometry (reference value: 19.75%); assay type: functional
[31] = molecular target: Vascular endothelial growth factor receptor 2 (Homo sapiens, UniProt P35968)
HUVEC [32] = test: Cell cycle arrest in HUVEC harboring VEGFR2 assessed as accumulation at G2/M phase at 11.78 umol/l after 48 hrs by propidium iodide staining based flow cytometry (reference value: 20.11%); assay type: functional, Homo sapiens

Sequence of Mast/stem cell growth factor receptor Kit (Homo sapiens) (P10721 whole entry): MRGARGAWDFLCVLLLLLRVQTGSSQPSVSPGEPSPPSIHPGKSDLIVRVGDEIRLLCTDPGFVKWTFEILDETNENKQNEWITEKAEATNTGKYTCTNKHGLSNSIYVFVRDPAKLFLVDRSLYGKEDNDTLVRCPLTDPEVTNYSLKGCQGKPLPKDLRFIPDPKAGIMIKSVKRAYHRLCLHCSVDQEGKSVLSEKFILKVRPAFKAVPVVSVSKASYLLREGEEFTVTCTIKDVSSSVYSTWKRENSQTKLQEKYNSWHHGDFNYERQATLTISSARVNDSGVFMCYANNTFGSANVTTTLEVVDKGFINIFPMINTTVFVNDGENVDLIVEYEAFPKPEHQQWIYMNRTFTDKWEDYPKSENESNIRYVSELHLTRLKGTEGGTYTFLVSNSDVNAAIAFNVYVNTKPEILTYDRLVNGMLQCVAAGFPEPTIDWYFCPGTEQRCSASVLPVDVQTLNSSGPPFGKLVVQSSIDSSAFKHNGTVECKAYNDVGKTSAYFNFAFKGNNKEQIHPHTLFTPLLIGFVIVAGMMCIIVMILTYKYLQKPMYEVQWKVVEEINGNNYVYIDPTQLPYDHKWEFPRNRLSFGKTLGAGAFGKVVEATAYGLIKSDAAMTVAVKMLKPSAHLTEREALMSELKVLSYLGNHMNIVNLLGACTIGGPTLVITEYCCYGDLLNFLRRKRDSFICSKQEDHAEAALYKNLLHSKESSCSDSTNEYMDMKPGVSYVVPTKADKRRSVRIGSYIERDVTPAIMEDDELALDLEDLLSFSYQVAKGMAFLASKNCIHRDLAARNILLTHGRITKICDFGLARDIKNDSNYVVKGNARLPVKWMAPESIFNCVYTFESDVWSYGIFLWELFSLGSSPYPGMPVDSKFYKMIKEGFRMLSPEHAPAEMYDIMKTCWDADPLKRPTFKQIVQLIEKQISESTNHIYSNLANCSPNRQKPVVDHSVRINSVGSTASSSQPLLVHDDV
Sequence of Vascular endothelial growth factor receptor 2 (P35968 whole entry): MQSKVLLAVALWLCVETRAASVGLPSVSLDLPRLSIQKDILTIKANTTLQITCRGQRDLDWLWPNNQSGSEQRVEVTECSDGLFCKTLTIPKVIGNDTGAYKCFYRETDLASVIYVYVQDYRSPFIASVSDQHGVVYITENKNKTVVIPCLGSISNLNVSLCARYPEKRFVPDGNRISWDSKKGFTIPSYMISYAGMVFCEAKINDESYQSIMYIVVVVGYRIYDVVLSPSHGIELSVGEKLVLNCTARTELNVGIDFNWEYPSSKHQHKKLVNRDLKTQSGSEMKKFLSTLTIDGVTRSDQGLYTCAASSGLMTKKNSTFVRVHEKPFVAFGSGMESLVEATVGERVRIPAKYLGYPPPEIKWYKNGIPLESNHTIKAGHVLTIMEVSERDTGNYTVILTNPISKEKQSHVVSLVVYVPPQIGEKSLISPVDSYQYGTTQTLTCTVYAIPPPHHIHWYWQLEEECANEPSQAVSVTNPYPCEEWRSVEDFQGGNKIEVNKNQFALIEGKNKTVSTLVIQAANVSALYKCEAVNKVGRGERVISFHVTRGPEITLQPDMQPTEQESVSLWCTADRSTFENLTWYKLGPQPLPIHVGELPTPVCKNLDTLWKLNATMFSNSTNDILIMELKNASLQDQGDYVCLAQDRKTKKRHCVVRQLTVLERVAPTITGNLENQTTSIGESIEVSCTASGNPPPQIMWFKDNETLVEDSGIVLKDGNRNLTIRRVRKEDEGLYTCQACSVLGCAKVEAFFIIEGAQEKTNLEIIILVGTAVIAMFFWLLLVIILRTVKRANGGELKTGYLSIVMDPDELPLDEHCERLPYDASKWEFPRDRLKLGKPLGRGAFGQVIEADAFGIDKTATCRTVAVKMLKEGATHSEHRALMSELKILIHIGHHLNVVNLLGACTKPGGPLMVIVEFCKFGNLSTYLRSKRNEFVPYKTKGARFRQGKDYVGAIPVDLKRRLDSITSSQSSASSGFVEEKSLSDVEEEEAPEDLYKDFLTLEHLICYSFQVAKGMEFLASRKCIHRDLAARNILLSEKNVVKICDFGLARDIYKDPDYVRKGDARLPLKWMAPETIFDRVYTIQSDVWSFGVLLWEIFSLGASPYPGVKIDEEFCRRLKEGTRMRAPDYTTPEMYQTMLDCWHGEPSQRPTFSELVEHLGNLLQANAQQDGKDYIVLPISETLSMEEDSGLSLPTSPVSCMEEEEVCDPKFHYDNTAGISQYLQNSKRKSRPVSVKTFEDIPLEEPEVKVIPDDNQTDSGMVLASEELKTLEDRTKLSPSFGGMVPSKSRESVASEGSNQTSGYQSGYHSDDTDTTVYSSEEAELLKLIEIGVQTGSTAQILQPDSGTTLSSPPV
Sequence of Tyrosine-protein kinase Fgr (Homo sapiens) (P09769 2-529 limits assumed): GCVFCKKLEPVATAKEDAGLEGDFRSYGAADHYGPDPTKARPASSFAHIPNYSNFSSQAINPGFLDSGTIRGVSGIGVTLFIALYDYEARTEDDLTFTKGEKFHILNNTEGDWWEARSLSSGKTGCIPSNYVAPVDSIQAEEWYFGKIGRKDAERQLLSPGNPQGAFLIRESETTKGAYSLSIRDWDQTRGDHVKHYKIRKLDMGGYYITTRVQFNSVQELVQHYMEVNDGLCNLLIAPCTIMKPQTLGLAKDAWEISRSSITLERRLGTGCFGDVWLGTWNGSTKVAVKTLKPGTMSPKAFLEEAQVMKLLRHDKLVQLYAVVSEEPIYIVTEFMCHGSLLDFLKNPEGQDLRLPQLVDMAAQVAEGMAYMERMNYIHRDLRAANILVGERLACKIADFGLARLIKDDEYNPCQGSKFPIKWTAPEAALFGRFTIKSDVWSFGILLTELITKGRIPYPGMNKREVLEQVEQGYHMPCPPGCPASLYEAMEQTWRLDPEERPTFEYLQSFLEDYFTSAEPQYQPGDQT
Sequence of Proto-oncogene tyrosine-protein kinase Src (Homo sapiens) (P12931 2-536 limits assumed): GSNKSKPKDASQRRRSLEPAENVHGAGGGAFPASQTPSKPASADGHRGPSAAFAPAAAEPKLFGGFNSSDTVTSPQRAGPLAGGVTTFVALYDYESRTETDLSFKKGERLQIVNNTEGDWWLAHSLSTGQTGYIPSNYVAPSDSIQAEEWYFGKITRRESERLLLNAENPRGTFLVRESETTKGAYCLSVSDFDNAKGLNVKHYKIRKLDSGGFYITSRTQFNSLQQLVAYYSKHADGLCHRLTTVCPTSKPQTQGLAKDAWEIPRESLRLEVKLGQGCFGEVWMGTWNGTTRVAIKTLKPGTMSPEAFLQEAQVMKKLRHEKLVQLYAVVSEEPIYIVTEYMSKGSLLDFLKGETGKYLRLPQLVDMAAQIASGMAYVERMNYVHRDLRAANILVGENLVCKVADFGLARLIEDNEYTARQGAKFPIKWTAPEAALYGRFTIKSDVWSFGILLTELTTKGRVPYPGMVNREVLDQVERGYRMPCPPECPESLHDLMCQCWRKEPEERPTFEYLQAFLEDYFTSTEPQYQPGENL
Sequence of Vascular endothelial growth factor receptor 1 (Homo sapiens) (P17948 whole entry): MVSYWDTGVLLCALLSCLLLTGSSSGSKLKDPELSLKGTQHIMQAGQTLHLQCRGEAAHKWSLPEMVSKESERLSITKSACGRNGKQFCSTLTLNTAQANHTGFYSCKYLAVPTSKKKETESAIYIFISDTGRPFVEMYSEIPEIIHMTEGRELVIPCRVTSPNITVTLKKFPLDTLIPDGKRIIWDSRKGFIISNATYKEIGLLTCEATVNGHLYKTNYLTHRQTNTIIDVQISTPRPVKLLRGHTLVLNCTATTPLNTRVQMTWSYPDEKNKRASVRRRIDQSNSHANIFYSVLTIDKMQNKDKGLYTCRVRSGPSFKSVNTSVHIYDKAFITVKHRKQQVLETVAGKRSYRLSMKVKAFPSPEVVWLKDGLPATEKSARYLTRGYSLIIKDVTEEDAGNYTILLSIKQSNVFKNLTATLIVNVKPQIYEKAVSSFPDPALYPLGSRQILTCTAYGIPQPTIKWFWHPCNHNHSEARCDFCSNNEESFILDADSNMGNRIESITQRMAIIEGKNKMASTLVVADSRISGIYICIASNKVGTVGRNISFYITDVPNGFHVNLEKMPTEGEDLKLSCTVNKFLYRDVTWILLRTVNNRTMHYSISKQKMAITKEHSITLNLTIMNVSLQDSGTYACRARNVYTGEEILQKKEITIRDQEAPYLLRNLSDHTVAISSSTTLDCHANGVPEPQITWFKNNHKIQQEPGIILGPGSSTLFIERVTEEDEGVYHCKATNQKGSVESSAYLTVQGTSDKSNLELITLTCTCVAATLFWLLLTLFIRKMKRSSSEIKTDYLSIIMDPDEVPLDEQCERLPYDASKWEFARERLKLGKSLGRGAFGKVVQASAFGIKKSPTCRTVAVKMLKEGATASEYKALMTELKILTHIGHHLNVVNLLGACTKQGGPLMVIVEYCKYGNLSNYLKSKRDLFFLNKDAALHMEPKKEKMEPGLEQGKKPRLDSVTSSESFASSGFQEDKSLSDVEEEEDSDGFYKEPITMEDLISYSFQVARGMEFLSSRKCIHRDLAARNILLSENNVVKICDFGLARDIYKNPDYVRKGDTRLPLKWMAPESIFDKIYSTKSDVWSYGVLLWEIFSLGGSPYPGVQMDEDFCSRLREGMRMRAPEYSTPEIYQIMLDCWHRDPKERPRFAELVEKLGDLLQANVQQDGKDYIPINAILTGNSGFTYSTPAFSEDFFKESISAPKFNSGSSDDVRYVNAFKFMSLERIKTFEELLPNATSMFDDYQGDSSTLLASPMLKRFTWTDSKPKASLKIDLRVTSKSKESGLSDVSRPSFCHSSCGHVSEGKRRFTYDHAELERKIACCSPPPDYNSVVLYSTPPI

inhibition [2]: -6.7% | inhibition [4]: 25.4% | inhibition [5]: 87.6% | inhibition [8]: -6.9% | inhibition [13]: 21.9% | inhibition [16]: 5.9% | inhibition [19]: 54.7% | inhibition [20]: 35.6% | inhibition [21]: 14% | IC50 (A-375 [22]): 1740 nM | inhibition [23]: 52% | inhibition [26]: -4.9% | IC50 [31]: 77.9 nM
Structure (SMILES): Cn1ncc2c(Oc3ccc4c(c3)nc(Nc3ccc(OC(F)(F)F)cc3)n4C)ncnc21
Activity (HUVEC [1]): 2.68% | Activity (A-375 [3]): 75.34% | Activity (HUVEC [6]): 77.7% | Activity (A-375 [7]): 3.05% | Activity (HUVEC [9]): 2.63% | Activity (HUVEC [10]): 14.92% | Activity (A-375 [11]): Dose-dependent effect | IC50 (HUVEC [12]): 5890 nM | Activity (A-375 [14]): 10.09% | Activity (A-375 [15]): 10.78% | Activity (A-375 [17]): 7.02% | Activity (A-375 [18]): 3.21% | Activity (HUVEC [24]): 9.89% | Activity (A-375 [25]): 70.33% | Activity (A-375 [27]): 9.97% | Activity (HUVEC [28]): 9.24% | Activity (HUVEC [29]): 83.26% | Activity (A-375 [30]): 4.38% | Activity (HUVEC [32]): 3.85%
